Data set [1] concerns CB1 receptor. As to conditions: repeated exposure to low doses, ref Ghosh et al., 2013, Kinsey et al.; cited from earlier work.
In data set [2] the target is CB1 receptor. As to conditions: ref Laprairie et al., 2017; cited from earlier work.
The subject of data set [3] is Genetic Absence Epilepsy Rats from Strasbourg (GAERS). Conditions: ref Roebuck et al., 2021, cited from earlier work.
In data set [4] the test system is F1.Scn1a^+/− mice. Nature of the data set: Hyperthermia-induced seizures. It counts as in vivo, mouse. In short, it runs like this: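 Male and female F1.Scn1a+/− mice at P14–16 received i.p. dosing (10 mL/kg; vehicle ethanol:Tween 80:saline 1:1:18). A rectal probe was inserted 15 min before the post-dose time point (30 or 60 min, set by PK), followed by 5-min acclimation. Core temperature was raised 0.5°C every 2 min until first clonic convulsion with loss of posture, or to 42.5°C with a 3-min hold. n = 17–22 per group; logrank Mantel-Cox.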

In another data set the test system is wildtype mice. Conditions: 10 mg/kg; ref Laprairie et al., 2019; cited from earlier work.
Data set [5] can be described thus: Oral bioavailability after subchronic oral administration. Conditions: sufficient plasma concentrations not achieved. It counts as in vivo, mouse.
Data set [6] is described as follows: Pharmacokinetic analysis in mouse plasma and brain after i.p. injection. It is filed as in vivo.
Another data set is described as follows: Aqueous solubility. It counts as physicochemical.
The format of data set [7] is in vivo, mouse. Conditions: for Plasma Concentration: 30 min; for Plasma Concentration / concentration at 60 min: F1.Scn1a^+/− mice; for concentration at 60 min: both, F1.Scn1a+/−, mouse, in vivo, Plasma Concentration.
Data set [8] deals with F1.Scn1a^+/− mice. As to conditions: 2017, cited from earlier work.
Data set [9] deals with 2-arachidonoylglycerol (2-AG). Description: Hippocampal 2-AG concentrations after ABX-1431 treatment. As to conditions: F1.Scn1a^+/− mice. It counts as in vivo, mouse.
The test system of data set [10] is CB1 receptor. Description: Hippocampal CB1 receptor expression by immunoblotting after subchronic treatment. It is filed as in vivo, mouse. Conditions: subchronic 350 mg ABX-1431/kg chow; F1.Scn1a^+/− mice; p = 0.0077. A digest of the protocol: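 Hippocampi from F1.Scn1a+/− mice, untreated or fed 350 mg/kg chow, were Dounce-homogenised in buffered 0.32 M sucrose. Membranes were isolated by sequential 2,000g and 20,000g spins at 4°C and protein quantified by Bradford. Membrane protein (20 μg) was run on 10% SDS-PAGE and transferred to PVDF. Rabbit anti-CB1 was detected with fluorescent secondaries (1:20,000). Densitometry was normalised to β-tubulin; Student's t-test.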

Another data set concerns anandamide (AEA). Description: Hippocampal anandamide concentrations after ABX-1431 treatment. It counts as in vivo, mouse. As to conditions: acute i.p. treatment; F1.Scn1a^+/− mice. In short, it runs like this: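 Acute i.p. dosing of F1.Scn1a+/− mice in ethanol:Tween 80:saline (1:1:18), 10 mL/kg. Whole brains were taken 60 min post-dose after hyperthermia testing, by cervical dislocation without anaesthesia, and snap frozen. Hippocampi were Dounce-homogenised and spun at 20,000g for 30 min at 4°C. Supernatant underwent dichloromethane:methanol (2:1)/0.88% KCl liquid-liquid extraction on ice, avoiding plastics. Analysis was by UHPLC-triple quadrupole LC-MS/MS against external calibration curves. 2-AG: Brown-Forsythe ANOVA, Dunnett's T3. Anandamide: Kruskal-Wallis.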

Data set [11] deals with F1.Scn1a^+/− mice. Description: Spontaneous seizures and survival. Conditions: 350 mg ABX-1431/kg chow. It counts as in vivo, mouse. A digest of the protocol: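 Male and female F1.Scn1a+/− mice had one hyperthermia-induced seizure at P18, then were randomised to untreated or 350 mg/kg medicated chow made from irradiated powdered diet. Continuous 60-h video recording was used to count and score spontaneous GTCS. Treatment continued to P30 for survival. Fisher's exact test covered seizure-free and hindlimb-extension proportions, Mann-Whitney covered frequency, and logrank covered survival.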

The format of data set [12] is in vivo, mouse. Conditions: 350 mg/kg chow, subchronic oral.
For a further data set, the system named is neuropathic pain model. As to conditions: combined with the MAGL inhibitor JZL184; ref Slivicki et al., 2018; cited from earlier work.
Where [13] appears, read: brain, wildtype mice, 5 mg/kg i.p.
The mark [14] stands for this setting: brain, wildtype mice, 5 mg/kg i.p., converted from ng/mg brain assuming density of 1 g/mL.
The mark [15] stands for this setting: plasma, wildtype mice, 5 mg/kg i.p.

Here are results for six molecules from paper PMC9514665 (Neuropharmacology, 2021).

Values joined by “and” are separate entries in the source; they are usually repeats but may differ in a detail not shown here. Equal entries are not always repeated. Where two headings read alike, the source gives them in different places. Marks after values point to notes of the source that are not given here.

Take `O=C(Oc1ccc([N+](=O)[O-])cc1)N1CCC(C(O)(c2ccc3c(c2)OCO3)c2ccc3c(c2)OCO3)CC1` [JZL184]: the “CB1 receptor downregulation and desensitization” value in the data set with CB1 receptor [1] is “does not occur”.
For `O=[N+]([O-])C[C@@H](c1ccccc1)c1c(-c2ccccc2)[nH]c2ccccc12` [GAT229], the 50% effective concentration (EC50) at CB1 receptor [2] is about 295 nM. Also, the “association with sedation or catalepsy” value in data set [3] (GAERs model) was “not associated”. The “effect against absence seizures” value in data set [3] is given as “anticonvulsant effects”. The “temperature threshold for thermally-induced seizures (GTCS)” value in the data set with F1.Scn1a^+/− mice [4] (30 mg/kg i.p., vehicle 41.1 ± 0.1°C, p = 0.0152) was 41.7 ± 0.2 °C; with F1.Scn1a^+/− mice [4] (100 mg/kg i.p., vehicle 41.1 ± 0.1°C, p = 0.0059), 41.8 ± 0.1 °C. The “effect on locomotor activity” value with wildtype mice is “reduced”. Also, in [5], the oral bioavailability result is on record as “poor”. In addition, the t1/2 in data set [6] (setting [13]) turned out to be 53 min; in [6] (setting [15]) it was 45 min. For the same molecule, the tmax in data set [6] (setting [13]) and in data set [6] (setting [15]) was 30 ng/mL throughout. In addition, the AUC in [6] (setting [14]) was 85 ^* μg min/mL; in [6] (setting [15]) it was 74 µg·min/mL. In addition, the Cmax in data set [6] (setting [14]) was 888 ± 90 ng/mL; in data set [6] (setting [15]), 858 ± 167 ng/mL. The molecule further had a brain-plasma in data set [6] (wildtype mice, 5 mg/kg i.p.) of 110%. Further, in data set [6] (wildtype mice, 5 mg/kg i.p.), the brain-plasma ratio worked out at 1.1. For the same molecule, the aqueous solubility result in “Aqueous solubility” is “poor”. The “Plasma Concentration” value in data set [7] (10 mg/kg i.p.) worked out at 900 ± 100 ng/mL; in data set [7] (30 mg/kg i.p. (suspension)), 2600 ± 500 ng/mL; in [7] (100 mg/kg i.p. (suspension)) it was 3200 ± 200 ng/mL. Also, in [7] (30 and 100 mg/kg doses), the “Plasma concentrations in experimental animals” value is 7.6–9.3 μM and 2.6–3.2 μg/mL. Moreover, the “Plasma Concentration of GAT229” value in [7] (co-treatment GAT229 + ABX-1431 (30 mg/kg + 10 mg/kg)) amounted to 2300 ± 300 ng/mL.
Consider `C=C(C)[C@@H]1CCC(C)=C[C@H]1c1c(O)cc(CCCCC)cc1O` [CBD, cannabidiol], for which, in the data set on F1.Scn1a^+/− mice [8] (ref Anderson et al., 2020, 2019a, Kaplan et al.), the “effective dose in this model” value is listed as 100 mg/kg.
On to `CN1C(=O)CC(=O)N(c2ccccc2)c2cc(Cl)ccc21` [clobazam], for which, in the data set on F1.Scn1a^+/− mice [8] (ref Anderson et al., 2019a, Hawkins et al.), the “effective dose in this model” value was 1 mg/kg.
For `O=C(OC(C(F)(F)F)C(F)(F)F)N1CCN(Cc2ccc(C(F)(F)F)cc2N2CCCC2)CC1` [ABX-1431], the “hippocampal 2-AG concentrations relative to vehicle-treated mice” value in data set [9] (acute 10 mg/kg i.p.) came out at 8 fold. Also, the “hippocampal 2-AG concentrations increase” value in data set [9] (acute 30 mg/kg i.p.) is given as 13 fold; in [9] (subchronic oral (350 mg/kg chow)) it was 15 fold. Besides, in the data set with F1.Scn1a^+/− mice [4] (10 mg/kg i.p., vehicle 40.6 ± 0.1°C, p = 0.0008), the “temperature threshold for thermally-induced seizures (GTCS)” value was 41.3 ± 0.2 °C. Also, the “effect on hippocampal CB1 receptor expression” value in the data set on CB1 receptor [10] is reported as “significantly lowered”. In addition, in the data set with anandamide (AEA), the “effect on hippocampal anandamide concentrations” value was “not affected”. In [6] (mouse, in vivo, ip, 5 mg/kg), this molecule gave an area under the curve (AUC) of 29 µg·min/mL. Moreover, the peak concentration (Cmax) is 317 ± 40 ng/mL in [6] (mouse, in vivo, ip, 5 mg/kg) and 468 ± 40 ng/mL in data set [6] (mouse, in vivo, ip, 5 mg/kg, Cmax). In addition, in data set [6] (mouse, in vivo, ip, 5 mg/kg), the “brain half-life (in words)” value is given as “prolonged”. The half-life in [6] (mouse, in vivo, ip, 5 mg/kg) stood at 47 min. For the same molecule, the “survival compared with untreated controls” value in the data set on F1.Scn1a^+/− mice [11] (P18 to P30, p = 0.6803) was “not different”. For the same molecule, the “effect on spontaneous seizure (GTCS) frequency” value in the data set with F1.Scn1a^+/− mice [11] (60-h recording, vs untreated, p = 0.0064) was “significantly increase”. Moreover, the “proportion of seizures that progressed to full hindlimb extension” value in the data set with F1.Scn1a^+/− mice [11] (93/272 seizures, untreated 45/83 (54%), p = 0.0011) came out at 34%. In addition, in the data set on F1.Scn1a^+/− mice [11] (vs untreated, p = 0.6562), the “effect on proportion of mice that exhibited seizures” value was “did not affect”. For the same molecule, the “Plasma Concentration” value in data set [12] was in the range of 170 to 394 ng/mL. For the same molecule, the concentration at 60 min in [7] (3 mg/kg i.p.) was 198 ± 31 ng/mL; in data set [7] (10 mg/kg i.p.) it was 373 ± 53 ng/mL; in data set [7] (30 mg/kg i.p.) it was 883 ± 114 ng/mL.
As to `O=[N+]([O-])CC(c1ccccc1)c1c(-c2ccccc2)[nH]c2ccccc12` (stereo not shown) [GAT211], the antinociceptive effect result in the data set with neuropathic pain model is given as “synergistic”.

A word on the EC50: it is the concentration giving half of the maximal effect. By AUC is commonly meant the area under the concentration-time curve, a measure of exposure. Lower therefore signals less exposure. As a reminder, the Cmax is the maximum level reached in the sampled fluid or tissue. In general, half-life refers to how long it takes for the measured level to halve. High values mean slow loss, low ones fast loss.
